Type in all cases: functional
One assay concerns Bacillus subtilis. Nature of the assay: Antibacterial activity against Bacillus subtilis ATCC 6633 at 50 mg/ml after 24 hrs by agar diffusion test. The note with it: for zone of inhibition at 50000 µg/mL: ATCC 6633, 24 h, read-out: DIZ. In outline: (§1)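 Agar diffusion: wells in agar filled with […] DMSO solution of compound at various concentrations; diameter of clear zone around application point measured. Bacteria grown 24 h at 37 °C on nutrient agar. Compounds first screened at 50 mg/ml; those active then tested at lower concentrations. Bracketed value = lowest concentration (mg/ml) giving zone >11 mm, reported only if activity retained at ≤1.25 mg/ml.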
A general note: Agar diffusion results depend on both activity and mobility in agar.

The next assay relates to Escherichia coli. Nature of the assay: Antibacterial activity against Escherichia coli ATCC 8739 at 50 mg/ml after 24 hrs by agar diffusion test. Particulars: for zone of inhibition at 50000 µg/mL: ATCC 8739, 24 h, read-out: DIZ. In outline: as §1
For assay [1], the system named is Mycobacterium tuberculosis. Nature of the assay: Antimycobacterial activity against Mycobacterium tuberculosis H37Rv after 45 days. Put shortly:
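Canetti proportion method. Compound in DMSO is added to Löwenstein–Jensen egg medium before coagulation (30 min, 85 °C), tested at three levels plus a lower one where needed. Tubes are inoculated with H37Rv at 10⁵ cells/ml and incubated 45 days at 37 °C. Colony counts versus drug-free control give percentage inhibition.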

In another assay the test system is Candida tropicalis. The experiment in a line: Antifungal activity against Candida tropicalis ATCC 20336 at 50 mg/ml after 72 hrs by agar diffusion test. The note with it: for zone of inhibition at 50000 µg/mL: ATCC 20336, 72 h, read-out: DIZ. In outline:
(§2)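 Agar diffusion: yeasts grown on yeast peptone dextrose agar and fungi on potato dextrose agar. Wells are filled with […] of compound solution in DMSO at various concentrations, and the clear-zone diameter is measured. Bracketed values give the lowest concentration (mg/ml) that produces a zone >11 mm. A first screen is run at 50 mg/ml.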

For another assay, the system named is Bacillus. The experiment in a line: Antibacterial activity against Bacillus idosus B 241 at 50 mg/ml after 24 hrs by agar diffusion test. Particulars: for zone of inhibition at 50000 µg/mL: B 241, 24 h, read-out: DIZ. Put shortly:
as §1

Another assay concerns Priestia megaterium. The experiment in a line: Antibacterial activity against Bacillus megaterium NRRL 1353895 at 50 mg/ml after 24 hrs by agar diffusion test. Particulars: for zone of inhibition at 50000 µg/mL: NRRL 1353895, 24 h, read-out: DIZ. Put shortly:
as §1

For a further assay, the system named is Bacillus mycoides. The experiment in a line: Antibacterial activity against Bacillus mycoides DSMZ 274 at 50 mg/ml after 24 hrs by agar diffusion test. Particulars: for zone of inhibition at 50000 µg/mL: DSMZ 274, 24 h, read-out: DIZ. Put shortly: as §1
Another assay has as its system Staphylococcus aureus. The experiment in a line: Antibacterial activity against Staphylococcus aureus NRRL B 313 at 50 mg/ml after 24 hrs by agar diffusion test. The note with it: for zone of inhibition at 50000 µg/mL: NRRL B 313, 24 h, read-out: DIZ. In outline: (§3)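 Agar diffusion: bacteria grown 24 h at 37 °C on nutrient agar. Wells in the agar are filled with […] of compound solution in DMSO at various concentrations. The diameter of the clear zone around the application point is measured. Bracketed values give the lowest concentration (mg/ml) that produces a zone >11 mm. A first screen is run at 50 mg/ml.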

The next assay concerns Acinetobacter johnsonii. Nature of the assay: Antibacterial activity against Acinetobacter johnsonii ATCC 17909 at 50 mg/ml after 24 hrs by agar diffusion test. Particulars: for zone of inhibition at 50000 µg/mL: ATCC 17909, 24 h, read-out: DIZ. Put shortly: as §1
Assay [2] relates to Micrococcus luteus. Nature of the assay: Antibacterial activity against Micrococcus luteus ATCC 9631 at 50 mg/ml after 24 hrs by agar diffusion test. Particulars: for zone of inhibition at 50000 µg/mL: ATCC 9631, 24 h, read-out: DIZ. Put shortly:
as §1

For assay [3], the system named is Micrococcus luteus. Nature of the assay: Antibacterial activity against Sarcina lutea ATCC 9341 at 50 mg/ml after 24 hrs by agar diffusion test. Particulars: for zone of inhibition at 50000 µg/mL: ATCC 9341, 24 h, read-out: DIZ. Put shortly:
as §3

For another assay, the system named is Saccharomyces cerevisiae. The experiment in a line: Antifungal activity against Saccharomyces cerevisiae ATCC 9763 at 50 mg/ml after 72 hrs by agar diffusion test. Particulars: for zone of inhibition at 50000 µg/mL: ATCC 9763, 72 h, read-out: DIZ. In outline: as §2
For a further assay, the system named is Bacillus cereus. The experiment in a line: Antibacterial activity against Bacillus cereus ATCC 11778 at 50 mg/ml after 24 hrs by agar diffusion test. Particulars: for zone of inhibition at 50000 µg/mL: ATCC 11778, 24 h, read-out: DIZ. In outline: as §1
The next assay has as its system Penicillium chrysogenum. The experiment in a line: Antifungal activity against Penicillium chrysogenum CECT 2802 at 50 mg/ml after 72 hrs by agar diffusion test. Particulars: for zone of inhibition at 50000 µg/mL: CECT 2802, 72 h, read-out: DIZ. Put shortly:
as §2

Values after ≈ are worked out from the molar mass of the structure shown. Active and inactive are the calls of the source. Where only a bound is given, the exact number is not on record here.

For the compound `CC[C@H](CO)NCc1ccc2ccc3cccc4ccc1c2c34`, the zone of inhibition at 50000 µg/mL in the assay with Bacillus subtilis came to 14 mm; in the assay on Candida tropicalis it was 40 mm; in the assay on Bacillus, 30 mm; in the assay on Priestia megaterium, 13 mm; in the assay with Bacillus mycoides, 15 mm; in the assay with Staphylococcus aureus, 13 mm. Moreover, the zone of inhibition at 50000 µg/mL was 14 mm in the assay on Acinetobacter johnsonii; 14 mm in the assay with Micrococcus luteus [2]; 13 mm in the assay on Micrococcus luteus [3]; 35 mm with Saccharomyces cerevisiae; 14 mm with Bacillus cereus; 14 mm with Penicillium chrysogenum. In addition, the “diameter of the inhibition zone (DIZ)” value in the assay with Escherichia coli is “inactive”. Also, it took 16.5 µM (≈ 5 µg/mL) to inhibit growth in assay [1] (MIC).
In the case of `CC[C@H](CO)NCc1ccc(CN[C@H](CC)CO)cc1`, the zone of inhibition at 50000 µg/mL with Bacillus subtilis stood at 10 mm. The “diameter of the inhibition zone (DIZ)” value in the assay on Escherichia coli, in the assay with Candida tropicalis, in the assay with Bacillus, in the assay on Priestia megaterium, in the assay with Bacillus mycoides and in the assay on Staphylococcus aureus was “inactive” in each case. Moreover, the “diameter of the inhibition zone (DIZ)” value in the assay on Acinetobacter johnsonii, in the assay on Micrococcus luteus [2], in the assay on Micrococcus luteus [3], in the assay with Saccharomyces cerevisiae, in the assay on Bacillus cereus and in the assay with Penicillium chrysogenum was “inactive” in each case. Moreover, the MIC – broadly, the smallest concentration in the dilution series that meets the test's criterion for growth inhibition – in [1] came to 17.8 µM (≈ 5 µg/mL).
For `CC[C@H](CO)NCc1ccc2ccccc2c1`, the zone of inhibition at 50000 µg/mL in the assay on Bacillus subtilis came out at 19 mm; with Escherichia coli it was 22 mm; with Candida tropicalis, 10 mm; in the assay on Bacillus, 19 mm; in the assay with Priestia megaterium it was 17 mm; in the assay with Bacillus mycoides, 17 mm. Further, the zone of inhibition at 50000 µg/mL with Staphylococcus aureus turned out to be 19 mm; in the assay on Acinetobacter johnsonii, 17 mm; in the assay on Micrococcus luteus [2], 19 mm; in the assay on Micrococcus luteus [3], 17 mm; in the assay on Saccharomyces cerevisiae it was 10 mm; in the assay on Bacillus cereus it was 14 mm. The zone of inhibition at 50000 µg/mL in the assay with Penicillium chrysogenum was found to be 35 mm. The MIC in assay [1] was > 21.8 µM.
As for `CC[C@H](CO)n1cnc2ccccc2c1=O`, the “diameter of the inhibition zone (DIZ)” value with Bacillus subtilis, with Escherichia coli, in the assay with Candida tropicalis, in the assay on Priestia megaterium, in the assay with Bacillus mycoides and with Staphylococcus aureus was “inactive” in each case. Further, the “diameter of the inhibition zone (DIZ)” value in the assay on Micrococcus luteus [2], with Micrococcus luteus [3], in the assay on Saccharomyces cerevisiae, with Bacillus cereus and in the assay with Penicillium chrysogenum was “inactive” in each case. The compound also yielded an MIC in [1] of 22.9 µM (≈ 5 µg/mL). For the same compound, the zone of inhibition at 50000 µg/mL with Bacillus and with Acinetobacter johnsonii was 14 mm in each case.
Regarding `CC[C@H](CO)Nc1cccc(Br)n1`, the zone of inhibition at 50000 µg/mL in the assay on Bacillus subtilis stood at 13 mm; in the assay with Escherichia coli, 17 mm; in the assay on Candida tropicalis, 25 mm; in the assay on Bacillus, 17 mm; in the assay on Priestia megaterium it was 15 mm; in the assay on Bacillus mycoides it was 13 mm. The zone of inhibition at 50000 µg/mL came out at 14 mm in the assay on Staphylococcus aureus; 14 mm in the assay with Acinetobacter johnsonii; 18 mm in the assay on Micrococcus luteus [2]; 17 mm in the assay with Micrococcus luteus [3]; 10 mm with Saccharomyces cerevisiae; 19 mm with Bacillus cereus. For the same compound, in the assay on Penicillium chrysogenum, the zone of inhibition at 50000 µg/mL worked out at 17 mm. It took 20.4 µM (≈ 5 µg/mL) to inhibit growth in assay [1] (MIC).
In the case of `CC[C@H](CO)N1C(=O)CCC1=O`, the “diameter of the inhibition zone (DIZ)” value with Bacillus subtilis, with Escherichia coli, in the assay with Candida tropicalis, in the assay with Bacillus, in the assay on Priestia megaterium and in the assay with Bacillus mycoides was “inactive” each time. The “diameter of the inhibition zone (DIZ)” value in the assay with Staphylococcus aureus, with Acinetobacter johnsonii, in the assay with Micrococcus luteus [2], in the assay on Micrococcus luteus [3], in the assay on Saccharomyces cerevisiae and with Bacillus cereus was “inactive” throughout. Besides, the “diameter of the inhibition zone (DIZ)” value in the assay with Penicillium chrysogenum was “inactive”. Further, the minimum inhibitory concentration (MIC) in assay [1] is > 29.2 µM.
On to `CC[C@H](CO)/N=C1\C[C@H]2CC[C@]1(C)C2(C)C`, for which the “diameter of the inhibition zone (DIZ)” value with Bacillus subtilis, in the assay on Escherichia coli, in the assay with Candida tropicalis, in the assay on Bacillus, in the assay on Staphylococcus aureus and in the assay with Acinetobacter johnsonii was “inactive” each time. The “diameter of the inhibition zone (DIZ)” value in the assay on Micrococcus luteus [2], with Micrococcus luteus [3], with Saccharomyces cerevisiae, in the assay with Bacillus cereus and in the assay with Penicillium chrysogenum was “inactive” each time. For the same compound, the minimum inhibitory concentration (MIC) in assay [1] was > 22.4 µM. Besides, the zone of inhibition at 50000 µg/mL stood at 10 mm in the assay on Priestia megaterium and 11 mm in the assay on Bacillus mycoides.
With `CC[C@H](CO)NC(=O)c1cccc2ccccc12`, the “diameter of the inhibition zone (DIZ)” value in the assay with Bacillus subtilis, in the assay on Escherichia coli, in the assay with Candida tropicalis, in the assay on Bacillus, in the assay with Priestia megaterium and in the assay on Bacillus mycoides was “inactive” each time. The “diameter of the inhibition zone (DIZ)” value in the assay with Staphylococcus aureus, with Acinetobacter johnsonii, with Micrococcus luteus [2], with Micrococcus luteus [3], with Saccharomyces cerevisiae and with Bacillus cereus was “inactive” in each case. Further, the “diameter of the inhibition zone (DIZ)” value in the assay on Penicillium chrysogenum is “inactive”. In assay [1], the MIC is > 20.6 µM.
Consider `CC[C@H](CO)NC1c2ccccc2-c2ccccc21`, for which the “diameter of the inhibition zone (DIZ)” value in the assay with Bacillus subtilis and in the assay on Bacillus cereus was “inactive” throughout. Also, the zone of inhibition at 50000 µg/mL with Escherichia coli was found to be 12 mm; with Candida tropicalis, 17 mm; in the assay with Bacillus, 15 mm; in the assay on Priestia megaterium it was 22 mm; in the assay on Bacillus mycoides, 17 mm; with Staphylococcus aureus it was 12 mm. The zone of inhibition at 50000 µg/mL came out at 16 mm in the assay on Acinetobacter johnsonii; 17 mm with Micrococcus luteus [2]; 17 mm in the assay with Micrococcus luteus [3]; 22 mm in the assay with Saccharomyces cerevisiae; 20 mm in the assay with Penicillium chrysogenum. In assay [1], this compound displayed a minimum inhibitory concentration (MIC) of 19.7 µM (≈ 5 µg/mL).

(Values after ChEMBL document CHEMBL1932986, “Synthesis and in vitro antimycobacterial activity of compounds derived from (R)- and (S)-2-amino-1-butanol - The crucial role of the configuration” (Eur J Med Chem, 2012).)
